Assay results from ChEMBL document CHEMBL1143565, “Pyrido[2,3-d]pyrimidin-7-ones as specific inhibitors of cyclin-dependent kinase 4” (J Med Chem, 2005).
pIC50: −log10 of the molar value.

What was measured:
[1] = target: Cyclin-dependent kinase 1/cyclin B (Homo sapiens, UniProt P06493); assay: Inhibition of [32P]ATP binding to Cyclin dependent kinase 1-cyclin B; format: protein-complex assay
Method in brief: (§1)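 Human recombinant Cdk–cyclin holoenzymes expressed in insect cells via baculovirus. Each reaction held 20 ng enzyme, 1 µg GST-retinoblastoma substrate and inhibitor dilutions in 20 mM Tris pH 7.4, 50 mM NaCl, 1 mM DTT, 10 mM MgCl2. Started with [32P]ATP (0.25 µCi), at 25 µM for Cdk4 or 12 µM for Cdk2/E, Cdk2/A and Cdc2/B. Ran 15 min at 25 °C. Stopped with TCA and precipitated ≥1 h at 4 °C.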

[2] = target: Cyclin-dependent kinase 2/cyclin A (Homo sapiens, UniProt P24941); assay: (§2) Inhibition of [32P]ATP binding to Cyclin dependent kinase 2-cyclin A; format: protein-complex assay
Method in brief: (§3)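 Human recombinant Cdk–cyclin holoenzymes expressed in insect cells via baculovirus. Each reaction held 20 ng enzyme, 1 µg GST-retinoblastoma substrate and inhibitor dilutions in 20 mM Tris pH 7.4, 50 mM NaCl, 1 mM DTT, 10 mM MgCl2. Stopped with TCA and precipitated ≥1 h at 4 °C.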

[3] = target: Cyclin-dependent kinase 2/cyclin E (Homo sapiens, UniProt P24941); assay: Inhibition of [32P]ATP binding to Cyclin dependent kinase 2-cyclin E; format: protein-complex assay; method in brief: as §3
[4] = target: Cyclin-dependent kinase 4/cyclin D (Homo sapiens, UniProt P11802); assay: (§4) Inhibition of [32P]ATP binding to Cyclin dependant kinase 4-cyclin D; format: protein-complex assay; method in brief: as §1
[5] = target: Cyclin-dependent kinase 2/cyclin A (Homo sapiens, UniProt P24941+P20248+P78396); assay: as §2; format: protein-complex assay; method in brief: as §3
[6] = target: Cyclin-dependent kinase 4/cyclin D (Homo sapiens, UniProt P11802+P24385+P30281+P30279); assay: as §4; format: protein-complex assay; method in brief: as §1
[7] = target: T1, MAP kinase-activated protein kinase 5 (Homo sapiens, UniProt Q8IW41); assay: Inhibition of p38-regulated/activated kinase (PRAK)
T1 sequence (Q8IW41 whole entry): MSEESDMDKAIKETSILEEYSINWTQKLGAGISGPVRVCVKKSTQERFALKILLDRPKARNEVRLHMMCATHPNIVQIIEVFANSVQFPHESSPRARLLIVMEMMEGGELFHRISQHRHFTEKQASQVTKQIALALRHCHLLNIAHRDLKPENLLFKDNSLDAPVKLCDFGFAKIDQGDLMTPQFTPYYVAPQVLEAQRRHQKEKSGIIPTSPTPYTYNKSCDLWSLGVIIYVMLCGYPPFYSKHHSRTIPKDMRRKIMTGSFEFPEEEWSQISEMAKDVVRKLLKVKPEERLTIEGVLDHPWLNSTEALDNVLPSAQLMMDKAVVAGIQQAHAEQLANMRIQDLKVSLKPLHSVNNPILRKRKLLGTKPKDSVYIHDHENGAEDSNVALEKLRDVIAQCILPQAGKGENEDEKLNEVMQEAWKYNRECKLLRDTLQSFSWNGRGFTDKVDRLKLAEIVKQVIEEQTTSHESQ

Protein kinase C (PKC) = assay: Inhibition of Protein Kinase C; format: protein assay, Homo sapiens
[8] = target: Mitogen-activated protein kinase 14 (Homo sapiens, UniProt Q16539); assay: Inhibition of Stress activated protein kinase 2a
MDA-MB-435 = assay: In vitro inhibitory concentration is measured by the incorporation of [14C]thymidine in human breast carcinoma MDA-MB-435 cell line; format: functional, cell-based
[9] = Inhibition of Mitogen activated protein kinase kinase 1
[10] = Inhibition of Tyrosine-protein kinase CSK
[11] = target: Serine/threonine-protein kinase AKT (Homo sapiens, UniProt P31751+Q9Y243+P31749); assay: Inhibition of Protein kinase B; format: protein assay
[12] = target: MAP kinase-activated protein kinase 2 (Homo sapiens, UniProt P49137); assay: Inhibition of MAP kinase-activated protein kinase 2
[13] = target: Mitogen-activated protein kinase 11 (Homo sapiens, UniProt Q15759); assay: Inhibition of Stress activated protein kinase 2b
[14] = Inhibition of Phosphorylase kinase
[15] = target: Ribosomal protein S6 kinase alpha-5 (Homo sapiens, UniProt O75582); assay: Inhibition of mitogen and stress-activated protein kinase-1(MSK-1 kinase)
[16] = Inhibition of Protein Kinase A; parameters: species or system Homo sapiens
[17] = target: Glycogen synthase kinase-3 beta (Homo sapiens, UniProt P49841); assay: Inhibition of Glycogen synthase kinase 3 beta
[18] = target: Mitogen-activated protein kinase 1 (Homo sapiens, UniProt P28482); assay: Inhibition of Mitogen activated protein kinase (MAPK2/erk2)
[19] = target: c-Jun N-terminal kinase, JNK (Homo sapiens, UniProt P45983+P53779+P45984); assay: Inhibition of c-Jun N-terminal kinase; format: protein assay
[20] = target: Fibroblast growth factor receptor (Homo sapiens, UniProt P22607+P11362+P22455+P21802); assay: Inhibition of Fibroblast growth factor receptor; format: protein assay
[21] = target: Ribosomal protein S6 kinase (P70S6K) (Homo sapiens, UniProt P23443+Q9UBS0); assay: Inhibition of Ribosomal protein S6 kinase (p70S6K1); format: protein-complex assay
[22] = Inhibition of 3-phosphoinisitide-dependent protein kinase-1

Sequence of Cyclin-dependent kinase 4/cyclin D (Homo sapiens, UniProt P11802+P24385+P30281+P30279) (P11802 whole entry): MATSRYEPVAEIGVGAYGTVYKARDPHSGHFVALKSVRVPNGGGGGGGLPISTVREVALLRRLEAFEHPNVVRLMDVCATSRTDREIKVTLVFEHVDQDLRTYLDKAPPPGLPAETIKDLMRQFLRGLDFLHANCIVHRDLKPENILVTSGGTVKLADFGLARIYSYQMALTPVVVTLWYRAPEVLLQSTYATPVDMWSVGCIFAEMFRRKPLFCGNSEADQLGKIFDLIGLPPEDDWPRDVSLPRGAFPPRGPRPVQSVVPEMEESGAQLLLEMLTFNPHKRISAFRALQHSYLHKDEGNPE
Sequence of Cyclin-dependent kinase 4/cyclin D (Homo sapiens, UniProt P11802+P24385+P30281+P30279) (P24385 whole entry): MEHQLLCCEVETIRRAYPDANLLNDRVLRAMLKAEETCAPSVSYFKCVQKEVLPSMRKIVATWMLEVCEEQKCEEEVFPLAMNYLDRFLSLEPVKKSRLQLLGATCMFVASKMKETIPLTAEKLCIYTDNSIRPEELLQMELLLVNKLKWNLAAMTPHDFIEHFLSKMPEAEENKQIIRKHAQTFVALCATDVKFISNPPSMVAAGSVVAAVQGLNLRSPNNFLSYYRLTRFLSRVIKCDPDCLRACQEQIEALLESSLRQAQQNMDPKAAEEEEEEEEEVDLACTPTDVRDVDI
Sequence of Cyclin-dependent kinase 4/cyclin D (Homo sapiens, UniProt P11802+P24385+P30281+P30279) (P30281 whole entry): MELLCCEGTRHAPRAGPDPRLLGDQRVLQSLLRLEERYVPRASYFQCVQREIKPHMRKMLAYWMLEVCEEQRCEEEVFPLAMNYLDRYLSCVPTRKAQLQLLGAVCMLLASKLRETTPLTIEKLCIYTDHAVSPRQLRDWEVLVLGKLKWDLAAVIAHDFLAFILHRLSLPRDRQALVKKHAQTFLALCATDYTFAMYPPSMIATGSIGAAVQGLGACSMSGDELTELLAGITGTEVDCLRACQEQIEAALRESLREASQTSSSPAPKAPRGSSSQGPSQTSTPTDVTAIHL
Sequence of Cyclin-dependent kinase 4/cyclin D (Homo sapiens, UniProt P11802+P24385+P30281+P30279) (P30279 whole entry): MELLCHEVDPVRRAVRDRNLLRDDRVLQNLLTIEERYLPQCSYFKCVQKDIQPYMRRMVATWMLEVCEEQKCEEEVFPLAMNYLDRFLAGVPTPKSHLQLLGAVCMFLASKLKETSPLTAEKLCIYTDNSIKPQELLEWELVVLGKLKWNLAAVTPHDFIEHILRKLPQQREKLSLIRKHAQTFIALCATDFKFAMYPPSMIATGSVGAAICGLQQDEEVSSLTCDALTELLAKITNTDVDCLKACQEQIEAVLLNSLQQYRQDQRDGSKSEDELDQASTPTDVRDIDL
Sequence of Mitogen-activated protein kinase 1 (P28482 whole entry): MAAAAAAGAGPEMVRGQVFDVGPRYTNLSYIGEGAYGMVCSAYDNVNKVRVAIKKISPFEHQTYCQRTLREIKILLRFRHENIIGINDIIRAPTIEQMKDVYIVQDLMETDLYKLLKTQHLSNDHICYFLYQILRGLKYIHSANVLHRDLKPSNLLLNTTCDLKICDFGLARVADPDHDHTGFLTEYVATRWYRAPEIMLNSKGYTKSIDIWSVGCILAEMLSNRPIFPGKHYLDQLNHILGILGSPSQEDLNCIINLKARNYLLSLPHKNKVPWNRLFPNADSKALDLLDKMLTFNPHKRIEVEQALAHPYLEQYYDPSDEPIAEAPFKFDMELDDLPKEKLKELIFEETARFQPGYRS
Sequence of MAP kinase-activated protein kinase 2 (P49137 whole entry): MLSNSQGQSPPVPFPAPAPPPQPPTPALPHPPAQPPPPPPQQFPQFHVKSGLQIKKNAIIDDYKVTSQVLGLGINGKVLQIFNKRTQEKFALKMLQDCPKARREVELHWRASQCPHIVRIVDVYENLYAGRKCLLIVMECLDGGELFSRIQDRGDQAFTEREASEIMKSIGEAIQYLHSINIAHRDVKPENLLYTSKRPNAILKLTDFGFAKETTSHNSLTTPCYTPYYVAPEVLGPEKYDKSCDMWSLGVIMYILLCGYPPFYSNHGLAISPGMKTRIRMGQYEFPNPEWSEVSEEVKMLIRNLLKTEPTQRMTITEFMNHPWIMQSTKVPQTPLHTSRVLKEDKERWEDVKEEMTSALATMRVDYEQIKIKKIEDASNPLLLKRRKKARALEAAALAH
Sequence of Ribosomal protein S6 kinase alpha-5 (O75582 whole entry): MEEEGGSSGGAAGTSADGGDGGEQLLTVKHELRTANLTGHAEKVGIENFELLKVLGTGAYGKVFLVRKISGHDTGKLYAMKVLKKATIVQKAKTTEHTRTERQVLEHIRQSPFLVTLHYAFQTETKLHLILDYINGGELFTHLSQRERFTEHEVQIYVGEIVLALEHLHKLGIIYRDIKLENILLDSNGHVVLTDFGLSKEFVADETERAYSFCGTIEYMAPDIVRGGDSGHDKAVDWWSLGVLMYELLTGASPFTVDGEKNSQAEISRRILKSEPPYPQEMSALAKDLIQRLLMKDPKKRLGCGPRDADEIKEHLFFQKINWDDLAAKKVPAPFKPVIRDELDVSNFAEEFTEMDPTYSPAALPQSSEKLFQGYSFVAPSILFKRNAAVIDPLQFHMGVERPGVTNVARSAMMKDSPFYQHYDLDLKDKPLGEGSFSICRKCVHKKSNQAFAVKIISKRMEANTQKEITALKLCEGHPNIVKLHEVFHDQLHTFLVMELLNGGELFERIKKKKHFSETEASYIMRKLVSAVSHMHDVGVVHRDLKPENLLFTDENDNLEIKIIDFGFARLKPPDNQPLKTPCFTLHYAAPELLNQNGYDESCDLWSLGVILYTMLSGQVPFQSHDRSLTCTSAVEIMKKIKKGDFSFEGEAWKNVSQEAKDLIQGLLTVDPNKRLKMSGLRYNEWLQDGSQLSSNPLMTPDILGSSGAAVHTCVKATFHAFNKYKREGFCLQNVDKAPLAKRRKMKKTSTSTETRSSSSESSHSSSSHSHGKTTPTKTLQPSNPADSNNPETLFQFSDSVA
Sequence of Mitogen-activated protein kinase 14 (Q16539 whole entry): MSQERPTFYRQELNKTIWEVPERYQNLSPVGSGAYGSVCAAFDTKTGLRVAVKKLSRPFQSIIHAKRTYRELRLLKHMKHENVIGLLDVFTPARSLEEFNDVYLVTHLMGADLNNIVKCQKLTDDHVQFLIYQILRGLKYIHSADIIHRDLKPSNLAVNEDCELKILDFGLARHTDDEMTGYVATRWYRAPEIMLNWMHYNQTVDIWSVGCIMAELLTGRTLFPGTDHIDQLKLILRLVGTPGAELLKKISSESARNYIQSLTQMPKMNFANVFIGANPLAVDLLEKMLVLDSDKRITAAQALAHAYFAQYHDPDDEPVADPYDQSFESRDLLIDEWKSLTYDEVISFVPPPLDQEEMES
Sequence of Mitogen-activated protein kinase 11 (Q15759 whole entry): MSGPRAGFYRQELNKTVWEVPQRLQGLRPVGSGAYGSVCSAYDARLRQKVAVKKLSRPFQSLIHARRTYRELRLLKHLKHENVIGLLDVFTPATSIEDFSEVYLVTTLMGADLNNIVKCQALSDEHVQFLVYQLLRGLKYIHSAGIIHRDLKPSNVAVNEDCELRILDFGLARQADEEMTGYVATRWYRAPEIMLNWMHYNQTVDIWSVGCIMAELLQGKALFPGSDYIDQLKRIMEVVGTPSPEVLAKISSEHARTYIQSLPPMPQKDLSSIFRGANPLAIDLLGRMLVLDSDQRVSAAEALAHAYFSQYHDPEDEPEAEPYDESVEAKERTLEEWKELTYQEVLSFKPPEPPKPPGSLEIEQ
Sequence of Glycogen synthase kinase-3 beta (P49841 whole entry): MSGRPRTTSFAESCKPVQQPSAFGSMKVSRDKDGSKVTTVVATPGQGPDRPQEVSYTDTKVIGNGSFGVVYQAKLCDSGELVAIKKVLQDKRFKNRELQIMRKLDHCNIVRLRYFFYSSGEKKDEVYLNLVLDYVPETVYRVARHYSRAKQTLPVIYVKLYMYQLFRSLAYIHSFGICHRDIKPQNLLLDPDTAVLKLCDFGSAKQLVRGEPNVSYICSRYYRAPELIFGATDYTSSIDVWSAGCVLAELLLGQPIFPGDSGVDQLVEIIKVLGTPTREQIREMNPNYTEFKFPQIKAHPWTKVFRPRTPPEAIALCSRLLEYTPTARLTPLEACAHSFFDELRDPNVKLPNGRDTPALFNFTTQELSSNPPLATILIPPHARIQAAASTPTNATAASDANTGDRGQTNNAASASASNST
Sequence of Ribosomal protein S6 kinase (P70S6K) (Q9UBS0 whole entry): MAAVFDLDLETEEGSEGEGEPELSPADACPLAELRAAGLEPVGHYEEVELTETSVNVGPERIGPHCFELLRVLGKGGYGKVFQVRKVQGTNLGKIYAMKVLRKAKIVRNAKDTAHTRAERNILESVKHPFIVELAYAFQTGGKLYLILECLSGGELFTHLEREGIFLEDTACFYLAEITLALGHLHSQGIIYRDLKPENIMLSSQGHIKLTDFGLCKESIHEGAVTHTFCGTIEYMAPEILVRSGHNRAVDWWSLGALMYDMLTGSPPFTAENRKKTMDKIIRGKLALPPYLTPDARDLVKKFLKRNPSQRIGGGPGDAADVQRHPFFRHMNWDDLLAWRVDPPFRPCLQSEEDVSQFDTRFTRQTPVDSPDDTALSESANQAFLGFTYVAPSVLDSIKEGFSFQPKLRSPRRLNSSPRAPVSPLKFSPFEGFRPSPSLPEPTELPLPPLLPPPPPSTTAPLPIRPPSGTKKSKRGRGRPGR
Sequence of Ribosomal protein S6 kinase (P70S6K) (P23443 whole entry): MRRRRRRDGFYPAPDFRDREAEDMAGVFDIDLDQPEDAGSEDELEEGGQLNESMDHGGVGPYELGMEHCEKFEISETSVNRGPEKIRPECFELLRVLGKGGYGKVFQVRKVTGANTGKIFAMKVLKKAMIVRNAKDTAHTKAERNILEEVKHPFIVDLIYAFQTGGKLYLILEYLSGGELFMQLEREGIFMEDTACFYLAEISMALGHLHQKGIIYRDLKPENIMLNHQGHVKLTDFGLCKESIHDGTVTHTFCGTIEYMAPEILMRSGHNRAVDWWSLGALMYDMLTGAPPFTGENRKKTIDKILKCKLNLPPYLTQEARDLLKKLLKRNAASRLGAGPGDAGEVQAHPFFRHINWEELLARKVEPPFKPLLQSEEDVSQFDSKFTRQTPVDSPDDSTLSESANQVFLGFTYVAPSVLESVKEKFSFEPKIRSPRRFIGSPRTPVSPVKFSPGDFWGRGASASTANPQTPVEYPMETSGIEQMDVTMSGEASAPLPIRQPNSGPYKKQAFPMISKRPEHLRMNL

Row | Structure (SMILES) | pIC50 [1] | pIC50 [2] | pIC50 [3] | pIC50 [4] | other results
1 | Cc1cc(=O)n(C2CCCC2)c2nc(Nc3ccc(N4CCOCC4)cc3)ncc12 | 5.95 | < 5.30 | < 5.30 | 6.94 | 
2 | Cc1c(Br)c(=O)n(C2CCCC2)c2nc(Nc3ccc(N4CCNCC4)cc3)ncc12 | 5.58 |  | 6.02 |  | pIC50 [5]: 6.36
3 | Cc1cc(=O)n(C2CCCC2)c2nc(Nc3ccc(N4CCC(CCCO)CC4)cc3)ncc12 | < 5.30 | < 5.30 | < 5.30 | 6.94 | 
4 | Cc1cc(=O)n(C2CCCC2)c2nc(Nc3ccc(N4CCN(C(=O)OC(C)(C)C)CC4)cc3)ncc12 |  | < 5.30 | < 5.30 | 6.37 | 
5 | Cc1cc(=O)n(CCC(C)C)c2nc(Nc3ccc(N4CCNCC4)cc3)ncc12 | < 5.30 | < 5.30 | < 5.30 | 5.97 | 
6 | CCOC(=O)c1c(C)c2cnc(Nc3ccc(N4CCNCC4)cc3)nc2n(C2CCCC2)c1=O | < 5.30 | < 5.30 | < 5.30 |  | pIC50 [6]: 8.22
7 | Cc1c(F)c(=O)n(C2CCCC2)c2nc(Nc3ccc(N4CCNCC4)cc3)ncc12 | < 5.30 | < 5.30 | < 5.30 | 7.52 | 
8 | Cc1cc(=O)n(C2CCCC2)c2nc(Nc3ccc(N4CCC(N)C4)cc3)ncc12 (stereo not drawn) | < 5.30 |  |  | 7.19 | 
9 | CCc1cc(=O)n(C2CCCC2)c2nc(Nc3ccc(N4CCNCC4)cc3)ncc12 | < 5.30 | < 5.30 | < 5.30 | 6.18 | 
10 | Cc1c(I)c(=O)n(C2CCCC2)c2nc(Nc3ccc(N4CCNCC4)cc3)ncc12 | 5.73 | 6.35 | 6.44 | 8.30 | 
11 | Cc1cc(=O)n(C2CCCC2)c2nc(Nc3ccc(N4CCNC(C)(C)C4)cc3)ncc12 | < 5.30 | < 5.30 | < 5.30 | 7.19 | 
12 | Cc1cc(=O)n(C2CCCC2)c2nc(Nc3ccc(N4CCN(C)CC4)cc3)ncc12 | < 5.30 | < 5.30 | < 5.30 | 7.74 | 
13 | Cc1cc(=O)n(C2CCCC2)c2nc(Nc3ccc(N4C[C@@H](C)N[C@@H](C)C4)cc3)ncc12 | < 5.30 |  | < 5.30 | 6.62 | 
14 | O=c1ccc2cnc(Nc3ccc(N4CCOCC4)cc3)nc2n1C1CCCC1 | 6.56 | 7.55 | 7.07 | 8.00 | 
15 | CC(=O)N1CCN(c2ccc(Nc3ncc4c(C)cc(=O)n(C5CCCC5)c4n3)cc2)CC1 | < 5.30 | < 5.30 | < 5.30 | 6.99 | 
16 | Cc1cc(=O)n(C2CCCC2)c2nc(Nc3ccc(N4CCN(CCO)CC4)cc3)ncc12 | < 5.30 | < 5.30 | < 5.30 | 7.46 | 
17 | Cc1cc(=O)n(C2CCCC2)c2nc(Nc3ccc(N4CCNCC4)c(Cl)c3)ncc12 | < 5.30 | < 5.30 | < 5.30 | 7.55 | 

Row | Structure (SMILES) | pIC50 [1] | pIC50 [2] | pIC50 [3] | pIC50 [4] | other results
18 | Cc1c(C(=O)O)c(=O)n(C2CCCC2)c2nc(Nc3ccc(N4CCNCC4)cc3)ncc12 | < 5.30 | < 5.30 | < 5.30 | 7.49 | 
19 | O=c1cc(C(F)(F)F)c2cnc(Nc3ccc(N4CCNCC4)cc3)nc2n1C1CCCC1 | < 5.30 | < 5.30 | < 5.30 | 5.58 | 
20 | CCc1c(C)c2cnc(Nc3ccc(N4CCNCC4)cc3)nc2n(C2CCCC2)c1=O | 5.39 | 5.81 | 5.78 | 7.60 | 
21 | O=c1ccc2cnc(Nc3ccc(N4CCC(CCCO)CC4)cc3)nc2n1C1CCCC1 | < 5.30 |  | 5.34 |  | 
22 | CN1CCN(c2ccc(Nc3ncc4ccc(=O)n(C5CCCC5)c4n3)cc2)CC1 |  | 7.85 | 7.41 | 8.15 | 
23 | Cc1cc(=O)n(C2CCCC2)c2nc(Nc3ccc(N4CCNCC4)cc3)ncc12 | < 5.30 |  |  | 7.85 | 
24 | O=c1ccc2cnc(Nc3ccc(N4CCNCC4)cc3)nc2n1C1CCCC1 |  |  | 7.10 |  | 
25 | Cc1cc(=O)n(C2CCCC2)c2nc(Nc3ccc(N4CCN(C=O)CC4)cc3)ncc12 | < 5.30 | < 5.30 | < 5.30 | 6.79 | 
26 | CC(=O)c1c(C)c2cnc(Nc3ccc(N4CCNCC4)cc3)nc2n(C2CCCC2)c1=O |  |  |  |  | pIC50 [7]: < 5.00; IC50 (Protein kinase C (PKC)): > 10000 nM; pIC50 [8]: < 5.00; pIC50 (MDA-MB-435): 7.49; pIC50 [9]: < 5.00; pIC50 [10]: < 5.00; IC50 [11]: > 10000 nM; pIC50 [12]: < 5.00; pIC50 [13]: < 5.00; pIC50 [14]: < 5.00; pIC50 [15]: < 5.00; pIC50 [16]: < 5.00; pIC50 [17]: < 5.00; pIC50 [18]: < 5.00; IC50 [19]: > 10000 nM; IC50 [20]: 1860 nM; pIC50 [21]: < 5.00; pIC50 [6]: 8.70; pIC50 [22]: < 5.00
27 | Cc1c(Cl)c(=O)n(C2CCCC2)c2nc(Nc3ccc(N4CCNCC4)cc3)ncc12 | < 5.30 | 5.79 | 5.82 | 7.80 | 
28 | Cc1c(C)c2cnc(Nc3ccc(N4CCNCC4)cc3)nc2n(C2CCCC2)c1=O | < 5.30 |  | < 5.30 | 6.78 | 
29 | Cc1cc(=O)n(C2CCCC2)c2nc(Nc3ccc(N4CCCCC4)cc3)ncc12 |  | < 5.30 |  | 6.74 | 
30 | O=c1ccc2cnc(Nc3ccc(N4CCCCC4)cc3)nc2n1C1CCCC1 | 6.24 | 6.18 | 6.61 | 8.00 | 
31 | COC(=O)c1c(C)c2cnc(Nc3ccc(N4CCNCC4)cc3)nc2n(C2CCCC2)c1=O | < 5.30 | 5.55 | < 5.30 | 8.40 | 
32 | Cc1cc(=O)n(C2CCCC2)c2nc(Nc3ccc(N4CCCNCC4)cc3)ncc12 | < 5.30 | < 5.30 | < 5.30 | 7.28 | 
33 | Cc1cc(=O)n(C(C)C)c2nc(Nc3ccc(N4CCNCC4)cc3)ncc12 | < 5.30 | < 5.30 | < 5.30 | 6.58 | 
34 | Cc1cc(=O)n(C2CCCC2)c2nc(Nc3ccc(N4CCC(O)C4)cc3)ncc12 (stereo not drawn) | < 5.30 |  |  | 6.59 | 
